Converted amounts (≈) assume the structure as drawn. Like-named read-outs stand apart in the source and are kept apart here.

One series concerns the target Hsp90α (Homo sapiens, UniProt P07900). As to the kind of experiment: Kinase inhibition assay, Hsp90α. It is filed as biochemical.
Another series has as its target EGFR (Homo sapiens, UniProt P00533). Put plainly: Kinase inhibition assay, EGFR. It counts as biochemical.
A further series concerns the target VEGFR2 (Homo sapiens, UniProt P35968). As to the kind of experiment: Kinase inhibition assay, VEGFR2. It is filed as biochemical.
A further series relates to B16 melanoma cell line. Put plainly: Cell proliferation. It counts as cell-based. Conditions: for B16 GI ratio: B16 cells, test concentration not given; for IC50: Mus musculus, read-out: IC50, B16 melanoma cell line.
The subject of the next series is B16 melanoma xenograft. As to the kind of experiment: B16 subcutaneous tumor xenograft model. It is filed as in vivo, C57BL/6J mice. Conditions: for tumor growth inhibition ratio: B16 subcutaneous xenograft, C57BL/6J mice, once a day. The gist of the method:
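Female C57BL/6J mice, 8–12 weeks old, received B16 cells subcutaneously in the dorsal flank (5 × 105 in 100 μL PBS). Groups of 8 were dosed once a day with test compound or NS control. Tumours were measured every two days and volume was taken as a×b2×0.5. Excised tumours were formalin-fixed, paraffin-embedded, sectioned, and stained for TUNEL, EGFR, Akt, pAkt473 and Ki67.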

A further series deals with PI3Kα (Homo sapiens, UniProt P42336). As to the kind of experiment: Kinase inhibition assay, PI3Kα. It is filed as biochemical.
Series [1] deals with several cancer cells (B16, HepG2, A549, SW620, MCF-7, Hela). As to the kind of experiment: Cytotoxic activity in several cancer cells. It counts as cell-based. Conditions: Figure 5(A). The procedure, abridged:
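Cells were kept in DMEM with 10% FBS at 37 °C and 5% CO2 and used in exponential growth. They were seeded at 3–6 × 10^3 cells/well for 24 h, then given DMSO or various compound concentrations for 24 or 48 h. MTT (0.5 mg/mL in medium) was added for 3 h at 37 °C and dissolved in DMSO; absorbance was read at 570 nm. Three experiments, each in triplicate.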

The subject of series [2] is B16 cells. Put plainly: Colony formation assay. It is filed as cell-based. Conditions: 8m-incubated B16 cells vs control group.
The test system of series [3] is B16 cells. Put plainly: Flow cytometry with annexinV/PI dual staining. It is filed as cell-based. Conditions: 24 h incubation. For orientation: In flow cytometry, cells or beads pass a laser one at a time.
The test system of series [4] is B16 cells. Put plainly: Cell cycle analysis by PI staining flow cytometry. It counts as cell-based. Conditions: 24 h treatment.
Series [5] concerns B16 cells. Put plainly: Transwell Matrigel invasion assay. Conditions: dose-dependent. It is filed as cell-based. The procedure, abridged: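 Transwell chambers with 8-μm pores and Matrigel-precoated top chambers were used. B16 cells (1 × 105) in serum-free medium went into the top chamber, with DMEM in the bottom chamber. Invaded cells were stained with crystal violet and counted under a microscope in triplicate.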

Series [6] concerns B16 cells. Put plainly: Wound-healing cell migration assay. It is filed as cell-based. Conditions: 24 h of exposure, dose-dependent. The gist of the method:
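B16 cells were seeded at 1 × 10^5 per well in 6-well plates in DMEM and grown overnight. Three scratches per well were made with a 200 µl pipette tip. After a PBS wash, serum-free DMEM containing various compound concentrations or DMSO was added. Migration was assessed by light microscopy between 0 h and 24 h.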

Series [7] deals with B16 cells. As to the kind of experiment: Western blotting of B16 melanoma cell extracts. It is filed as cell-based. The gist of the method:
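Total protein was extracted from treated B16 cells, separated by SDS-PAGE (7.5–15% gels, chosen by protein size) and transferred to PVDF. Membranes were blocked with 5% BSA, incubated with primary antibodies on ice overnight, then with HRP-conjugated secondary antibodies for 1 h at room temperature. Bands were detected by ECL. Migration- and invasion-related proteins were assessed at 20 and 40 μg/mL.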
Background: A western blot detects proteins with antibodies after separation by electrophoresis.

PI3Kα, sequence (P42336 whole entry): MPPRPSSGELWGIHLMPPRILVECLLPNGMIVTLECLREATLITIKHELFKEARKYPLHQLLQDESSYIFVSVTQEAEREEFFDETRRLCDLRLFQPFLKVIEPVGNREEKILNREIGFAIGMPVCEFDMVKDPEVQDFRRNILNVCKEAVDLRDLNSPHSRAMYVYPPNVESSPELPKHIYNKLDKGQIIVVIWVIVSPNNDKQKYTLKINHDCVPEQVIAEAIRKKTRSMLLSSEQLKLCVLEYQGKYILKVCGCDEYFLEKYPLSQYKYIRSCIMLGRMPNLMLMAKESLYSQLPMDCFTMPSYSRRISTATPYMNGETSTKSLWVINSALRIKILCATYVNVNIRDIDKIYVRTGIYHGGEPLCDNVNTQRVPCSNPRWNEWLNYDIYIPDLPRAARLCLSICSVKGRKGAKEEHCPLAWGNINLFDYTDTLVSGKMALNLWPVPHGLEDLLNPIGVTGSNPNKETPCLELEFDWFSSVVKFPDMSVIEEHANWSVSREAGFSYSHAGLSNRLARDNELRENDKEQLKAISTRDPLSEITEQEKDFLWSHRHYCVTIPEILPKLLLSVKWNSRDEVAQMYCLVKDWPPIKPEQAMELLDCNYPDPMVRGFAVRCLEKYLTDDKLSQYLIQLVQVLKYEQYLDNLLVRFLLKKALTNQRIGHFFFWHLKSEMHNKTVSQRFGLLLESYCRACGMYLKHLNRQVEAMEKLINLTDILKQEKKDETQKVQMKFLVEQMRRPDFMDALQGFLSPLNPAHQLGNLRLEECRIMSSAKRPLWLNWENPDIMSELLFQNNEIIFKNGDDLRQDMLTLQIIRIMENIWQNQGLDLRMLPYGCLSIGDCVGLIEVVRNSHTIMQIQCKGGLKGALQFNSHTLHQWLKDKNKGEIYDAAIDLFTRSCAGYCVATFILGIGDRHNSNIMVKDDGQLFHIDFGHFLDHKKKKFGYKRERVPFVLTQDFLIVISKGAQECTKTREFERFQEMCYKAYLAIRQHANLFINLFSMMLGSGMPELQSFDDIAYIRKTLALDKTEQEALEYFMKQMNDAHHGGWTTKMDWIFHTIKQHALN
PI3Kα, sequence (P27986 whole entry partner): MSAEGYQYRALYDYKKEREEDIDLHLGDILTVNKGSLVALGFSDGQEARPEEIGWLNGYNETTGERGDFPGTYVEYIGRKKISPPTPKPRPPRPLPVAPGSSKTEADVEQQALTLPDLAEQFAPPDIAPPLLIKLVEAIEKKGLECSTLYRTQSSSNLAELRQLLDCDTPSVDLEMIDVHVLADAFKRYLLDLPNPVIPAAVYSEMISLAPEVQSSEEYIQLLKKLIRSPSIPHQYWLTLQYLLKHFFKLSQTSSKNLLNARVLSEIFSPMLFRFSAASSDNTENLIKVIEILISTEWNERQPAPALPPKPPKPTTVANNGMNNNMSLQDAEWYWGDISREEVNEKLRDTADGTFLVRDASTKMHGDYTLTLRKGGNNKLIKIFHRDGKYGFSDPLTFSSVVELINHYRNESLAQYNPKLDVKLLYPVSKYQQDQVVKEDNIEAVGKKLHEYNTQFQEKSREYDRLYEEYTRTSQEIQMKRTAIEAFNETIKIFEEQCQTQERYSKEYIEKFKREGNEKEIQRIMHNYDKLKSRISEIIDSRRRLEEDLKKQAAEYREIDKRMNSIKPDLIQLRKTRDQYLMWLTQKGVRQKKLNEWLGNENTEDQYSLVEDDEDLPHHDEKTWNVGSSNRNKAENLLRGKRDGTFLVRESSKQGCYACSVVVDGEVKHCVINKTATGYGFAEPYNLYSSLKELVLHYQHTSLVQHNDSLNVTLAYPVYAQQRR
EGFR, sequence (P00533 25-1210): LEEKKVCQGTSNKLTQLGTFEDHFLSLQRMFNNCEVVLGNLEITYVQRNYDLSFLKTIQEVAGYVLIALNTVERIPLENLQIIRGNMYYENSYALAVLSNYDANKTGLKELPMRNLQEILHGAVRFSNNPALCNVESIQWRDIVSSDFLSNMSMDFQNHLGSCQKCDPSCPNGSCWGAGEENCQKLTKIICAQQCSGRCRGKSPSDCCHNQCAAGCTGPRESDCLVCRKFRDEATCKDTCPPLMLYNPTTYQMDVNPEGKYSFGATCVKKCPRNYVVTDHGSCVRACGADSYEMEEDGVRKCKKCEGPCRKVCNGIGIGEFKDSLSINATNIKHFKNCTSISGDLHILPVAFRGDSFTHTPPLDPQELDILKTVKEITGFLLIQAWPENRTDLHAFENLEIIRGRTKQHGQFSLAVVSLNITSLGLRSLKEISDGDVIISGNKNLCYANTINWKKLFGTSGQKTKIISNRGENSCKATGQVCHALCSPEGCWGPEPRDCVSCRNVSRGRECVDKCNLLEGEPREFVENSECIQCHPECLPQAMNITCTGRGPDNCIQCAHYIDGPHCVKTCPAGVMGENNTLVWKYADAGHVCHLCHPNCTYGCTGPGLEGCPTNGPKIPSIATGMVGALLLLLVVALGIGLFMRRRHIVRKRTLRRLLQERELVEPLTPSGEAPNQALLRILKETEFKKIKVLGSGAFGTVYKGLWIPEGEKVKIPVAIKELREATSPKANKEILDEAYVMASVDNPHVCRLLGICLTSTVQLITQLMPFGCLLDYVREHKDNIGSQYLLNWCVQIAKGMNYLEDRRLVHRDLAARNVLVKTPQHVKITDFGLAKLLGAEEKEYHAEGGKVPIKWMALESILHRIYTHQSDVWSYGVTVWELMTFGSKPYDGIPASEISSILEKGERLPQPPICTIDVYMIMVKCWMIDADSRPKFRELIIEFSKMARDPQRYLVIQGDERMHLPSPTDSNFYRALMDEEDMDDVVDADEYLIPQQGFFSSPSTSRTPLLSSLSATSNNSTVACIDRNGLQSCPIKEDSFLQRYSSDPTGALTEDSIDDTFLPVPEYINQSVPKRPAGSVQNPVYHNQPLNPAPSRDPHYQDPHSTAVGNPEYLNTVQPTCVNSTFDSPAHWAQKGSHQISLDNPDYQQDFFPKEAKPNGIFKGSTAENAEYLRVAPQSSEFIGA
VEGFR2, sequence (P35968 20-1356): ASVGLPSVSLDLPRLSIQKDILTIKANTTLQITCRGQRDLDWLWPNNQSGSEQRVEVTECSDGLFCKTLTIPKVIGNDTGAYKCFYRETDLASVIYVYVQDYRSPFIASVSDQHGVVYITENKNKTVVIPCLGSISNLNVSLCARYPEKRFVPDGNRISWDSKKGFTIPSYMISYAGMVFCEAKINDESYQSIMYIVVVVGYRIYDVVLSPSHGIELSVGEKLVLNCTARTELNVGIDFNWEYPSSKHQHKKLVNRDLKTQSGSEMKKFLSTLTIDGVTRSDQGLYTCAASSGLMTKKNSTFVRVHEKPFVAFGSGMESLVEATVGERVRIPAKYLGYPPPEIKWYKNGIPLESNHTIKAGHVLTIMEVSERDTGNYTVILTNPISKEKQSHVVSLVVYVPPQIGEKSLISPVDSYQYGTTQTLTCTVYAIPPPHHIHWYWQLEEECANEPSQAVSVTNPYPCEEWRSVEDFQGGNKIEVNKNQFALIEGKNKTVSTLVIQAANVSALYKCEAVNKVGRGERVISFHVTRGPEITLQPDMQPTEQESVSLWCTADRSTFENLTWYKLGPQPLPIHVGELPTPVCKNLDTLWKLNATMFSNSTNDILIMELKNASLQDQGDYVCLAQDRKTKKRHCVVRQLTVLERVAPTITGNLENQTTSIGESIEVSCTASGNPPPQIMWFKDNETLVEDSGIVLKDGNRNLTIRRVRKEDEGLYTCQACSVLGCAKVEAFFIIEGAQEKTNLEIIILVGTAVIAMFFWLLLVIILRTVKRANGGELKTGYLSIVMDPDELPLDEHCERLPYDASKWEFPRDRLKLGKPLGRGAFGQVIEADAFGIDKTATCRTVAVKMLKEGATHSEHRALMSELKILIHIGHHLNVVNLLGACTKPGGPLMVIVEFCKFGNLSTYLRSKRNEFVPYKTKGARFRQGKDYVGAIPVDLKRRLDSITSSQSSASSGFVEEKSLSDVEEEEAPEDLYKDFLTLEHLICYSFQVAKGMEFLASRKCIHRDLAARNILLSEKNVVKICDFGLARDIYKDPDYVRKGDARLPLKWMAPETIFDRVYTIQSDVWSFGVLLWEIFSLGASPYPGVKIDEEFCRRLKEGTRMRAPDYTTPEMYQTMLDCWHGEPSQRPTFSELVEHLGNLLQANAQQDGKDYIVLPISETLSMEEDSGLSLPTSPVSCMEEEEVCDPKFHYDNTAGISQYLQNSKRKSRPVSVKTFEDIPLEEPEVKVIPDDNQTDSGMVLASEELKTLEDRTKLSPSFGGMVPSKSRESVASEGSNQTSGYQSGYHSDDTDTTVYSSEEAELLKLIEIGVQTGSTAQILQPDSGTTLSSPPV

A word on the IC50: it is the concentration that inhibits the measured activity by half. In the case of `CC(C)c1cc(C(=O)N2CCc3c(sc4ncnc(Nc5ccc(Cl)cc5)c34)C2)c(O)cc1O` [Compound 8f, (4-((4-chlorophenyl)amino)-5,8-dihydropyrido[4',3':4,5]thieno[2,3-d]pyrimidin-7(6H)-yl)(2,4-dihydroxy-5-isopropylphenyl)methanone], the concentration for half-maximal inhibition (IC50) at Hsp90α is 318 nM; at EGFR, 76.6 nM; against VEGFR2, over 10000 nM. For the same compound, in the series on B16 melanoma cell line, the “B16 GI ratio” value is 29.5%.
For `Cc1cccc(Nc2ncnc3sc4c(c23)CCN(C(=O)c2cc(C(C)C)c(O)cc2O)C4)c1` [Compound 8d, (2,4-dihydroxy-5-isopropylphenyl)(4-(m-tolylamino)-5,8-dihydropyrido[4',3':4,5]thieno[2,3-d]pyrimidin-7(6H)-yl)methanone] the same measures were 318 nM, 51.8 nM, over 10000 nM and 41.7%.
The corresponding values for `Cc1ccc(Nc2ncnc3sc4c(c23)CCN(C(=O)c2cc(C(C)C)c(O)cc2O)C4)c(C)c1` [Compound 8i, (2,4-dihydroxy-5-isopropylphenyl)(4-((2,4-dimethylphenyl)amino)-5,8-dihydropyrido[4',3':4,5]thieno[2,3-d]pyrimidin-7(6H)-yl)methanone] are 1640 nM, 578 nM, 169 nM and 24.8%.
For `CC(C)c1cccc(Nc2ncnc3sc4c(c23)CCN(C(=O)c2cc(C(C)C)c(O)cc2O)C4)c1` [Compound 8h, (2,4-dihydroxy-5-isopropylphenyl)(4-((3-isopropylphenyl)amino)-5,8-dihydropyrido[4',3':4,5]thieno[2,3-d]pyrimidin-7(6H)-yl)methanone] the same measures were 468 nM, 380 nM, over 10000 nM and 39.1%.
As for `CC(C)c1cc(-c2n[nH]c(=O)n2-c2ccc3c(ccn3C)c2)c(O)cc1O` [Ganetespib, reference compound], the “tumor growth inhibition ratio” value with B16 melanoma xenograft was 57%.
Take `CC(C)c1cc(C(=O)N2CCc3c(sc4ncnc(Nc5ccc(Br)cc5)c34)C2)c(O)cc1O` [Compound 8b, (4-((4-bromophenyl)amino)-5,8-dihydropyrido[4',3':4,5]thieno[2,3-d]pyrimidin-7(6H)-yl)(2,4-dihydroxy-5-isopropylphenyl)methanone]: the values for the IC50 against Hsp90α, on EGFR and on VEGFR2 were 290 nM, 49.9 nM and over 10000 nM, respectively. The “B16 GI ratio” value in the series with B16 melanoma cell line stood at 33.6%.
With `CC(C)c1cc(C(=O)N2CCc3c(sc4ncnc(Nc5cccc(O)c5)c34)C2)c(O)cc1O` [Compound 8j, (2,4-dihydroxy-5-isopropylphenyl)(4-((3-hydroxyphenyl)amino)-5,8-dihydropyrido[4',3':4,5]thieno[2,3-d]pyrimidin-7(6H)-yl)methanone], the IC50 on Hsp90α worked out at 207 nM; against EGFR, 147 nM; against VEGFR2, 716 nM. In the series on B16 melanoma cell line, the “B16 GI ratio” value was determined as 36.0%.
For `CCc1cccc(Nc2ncnc3sc4c(c23)CCN(C(=O)c2cc(C(C)C)c(O)cc2O)C4)c1` [Compound 8a, (2,4-dihydroxy-5-isopropylphenyl)(4-((3-ethylphenyl)amino)-5,8-dihydropyrido[4',3':4,5]thieno[2,3-d]pyrimidin-7(6H)-yl)methanone] the same measures were 375 nM, 60.7 nM, over 10000 nM and 26.8%.
Take `CC(C)c1cc(C(=O)N2CCc3c(sc4ncnc(N(C)C)c34)C2)c(O)cc1O` [Compound 8n, (2,4-dihydroxy-5-isopropylphenyl)(4-(dimethylamino)-5,8-dihydropyrido[4',3':4,5]thieno[2,3-d]pyrimidin-7(6H)-yl)methanone]: the results for the concentration for half-maximal inhibition (IC50) at Hsp90α and on PI3Kα were 79.5 nM and 568 nM, respectively. In the series on B16 melanoma cell line, the “B16 GI ratio” value amounted to 46.7%.
For the compound `Oc1cccc(-c2nc(N3CCOCC3)c3oc4ncccc4c3n2)c1` [PI-103, reference compound], the “tumor growth inhibition ratio” value in the series with B16 melanoma xenograft is recorded as 29%.
For the compound `CC(C)c1cc(C(=O)N2CCc3c(sc4ncnc(N5CCCC5)c34)C2)c(O)cc1O` [Compound 8l, (2,4-dihydroxy-5-isopropylphenyl)(4-(pyrrolidin-1-yl)-5,8-dihydropyrido[4',3':4,5]thieno[2,3-d]pyrimidin-7(6H)-yl)methanone], the IC50 at Hsp90α is 65 nM; against PI3Kα it was 169 nM. In the series with B16 melanoma cell line, the “B16 GI ratio” value was found to be 60.4%.
Compound `CC(C)c1cc(C(=O)N2CCc3c(sc4ncnc(N5CCOCC5)c34)C2)c(O)cc1O` [Compound 8m, (2,4-dihydroxy-5-isopropylphenyl)(4-morpholino-5,8-dihydropyrido[4',3':4,5]thieno[2,3-d]pyrimidin-7(6H)-yl)methanone] showed an IC50 at PI3Kα of 48.4 nM. The IC50 in the series on B16 melanoma cell line (B16, 24 h) is about 0.56 µg/mL (≈ 1.23 µM). The IC50 in the series with B16 melanoma cell line (B16, 48 h) was about 0.47 µg/mL (≈ 1.03 µM). The “cytotoxic activity in several cancer cells” value in series [1] is “most potent in melanoma cells”. Moreover, in the series on B16 cells [2], the “clone formation, size and number of the colonies” value is “dose-dependent decline”. In addition, the apoptotic positive cells result in the series with B16 cells [3] was “significant increase”. In the series with B16 cells [4], the “cell counts in G1 phase” value is recorded as “corresponding descent” and the “cell counts in G2 phase” value was “significantly increased”. In the series on B16 cells [5], the “cell invasion (Matrigel Transwell)” value is “remarkable decrease”. For the same compound, the “wound areas (cell migration)” value in the series with B16 cells [6] is “minimal changes”. In addition, in the series with B16 cells [7] (B16 cells), the “cleavage of apoptosis related proteins (western blot)” value was “cleavage of Caspase-3, Caspase-8, Caspase-9 and PARP”; the “expression levels of Hsp90 client proteins cdc37, CDK4, EGFR, bRaf and cRaf (western blot)” value is recorded as “remarkably suppressed”; the “expression levels of Hsp90α and Hsp70 (western blot)” value is “declined”; the “p-Akt (Ser473), p-Akt (Thr308) and total Akt expression (western blot)” value is given as “downregulated”. Also, in the series on B16 cells [7] (B16 cells, 20, 40 μg/mL), the “E-cadherin expression (western blot)” value is on record as “up-regulated” and the “expression of MMPs, vimentin, N-cadherin, β-catenin, ZEB1 (western blot)” value is on record as “remarkably down-regulated”. In the series on B16 cells [7] (B16 cells, total PI3Kα not influenced), the “autophosphorylation of PI3Kα (western blot)” value was “inhibited”. Moreover, the “apoptotic positive cells in tumor tissue (TUNEL)” value in the series with B16 melanoma xenograft (B16 xenograft tumor sections, among all therapeutic groups) was “highest number of apoptotic positive cells”. For the same compound, in the series with B16 melanoma xenograft (B16 xenograft tumor sections, p < .01), the “Ki-67 positive cells in tumor tissue” value was “most significant suppression”.
Take `CC(C)c1cc(C(=O)N2CCc3c(sc4ncnc(Nc5cccc(Cl)c5)c34)C2)c(O)cc1O` [Compound 8c, (4-((3-chlorophenyl)amino)-5,8-dihydropyrido[4',3':4,5]thieno[2,3-d]pyrimidin-7(6H)-yl)(2,4-dihydroxy-5-isopropylphenyl)methanone]: the IC50 against Hsp90α is 196 nM; at EGFR, 37.1 nM; against VEGFR2 it was over 10000 nM. Also, in the series on B16 melanoma cell line, the “B16 GI ratio” value amounted to 51.2%.
Consider `CC(C)c1cc(C(=O)N2CCc3c(sc4ncnc(N5CCCCC5)c34)C2)c(O)cc1O` [Compound 8k, (2,4-dihydroxy-5-isopropylphenyl)(4-(piperidin-1-yl)-5,8-dihydropyrido[4',3':4,5]thieno[2,3-d]pyrimidin-7(6H)-yl)methanone], for which the IC50 against Hsp90α worked out at 51.9 nM; on PI3Kα, 133 nM. Further, in the series with B16 melanoma cell line, the “B16 GI ratio” value is listed as 65.2%.
For the compound `CC(C)c1cc(C(=O)N2CCc3c(sc4ncnc(Nc5cccc(F)c5)c34)C2)c(O)cc1O` [Compound 8e, (2,4-dihydroxy-5-isopropylphenyl)(4-((3-fluorophenyl)amino)-5,8-dihydropyrido[4',3':4,5]thieno[2,3-d]pyrimidin-7(6H)-yl)methanone], the IC50 is 229 nM on Hsp90α, 40.2 nM against EGFR and over 10000 nM against VEGFR2. For the same compound, in the series with B16 melanoma cell line, the “B16 GI ratio” value is 38.9%.
As for `COc1cccc(Nc2ncnc3sc4c(c23)CCN(C(=O)c2cc(C(C)C)c(O)cc2O)C4)c1` [Compound 8g, (2,4-dihydroxy-5-isopropylphenyl)(4-((3-methoxyphenyl)amino)-5,8-dihydropyrido[4',3':4,5]thieno[2,3-d]pyrimidin-7(6H)-yl)methanone], the values for the IC50 on Hsp90α, against EGFR and on VEGFR2 were 210 nM, 71 nM and over 10000 nM, respectively. Further, the “B16 GI ratio” value with B16 melanoma cell line turned out to be 37.5%.

The values are drawn from article PMC8853710 (Journal of Enzyme Inhibition and Medicinal Chemistry, 2019).
